Mcl1 Noxa PPI: Mcl-1/Noxa interaction inhibition; Q07820; TR-FRET Mcl-1/Noxa peptide binding, 2 h; inhibition, % at 21.7 µM; actives 1.5% (n = 220,000); AID 1022;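 active means compounds that cut the protein-peptide binding signal by more than 50% relative to plate controls in a single-dose test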;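 further: His-tagged Mcl-1 with rhodamine Noxa BH3 peptide and terbium anti-His antibody; 0% = Mcl-1 plus Noxa peptide wells and 100% = peptide-only wells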
EBV gp42 inh: inhibitors of Epstein-Barr virus glycoprotein 42 | Q1HVG2 | Fluorescence polarization binding assay, mP read-out | inhibition, % (tested at 21.74 µM) | actives 0.42% (n = 220,000) | AID 1085; in the data active means inhibition above about 50%
Target sequence (Q1HVG2 whole entry, looked up): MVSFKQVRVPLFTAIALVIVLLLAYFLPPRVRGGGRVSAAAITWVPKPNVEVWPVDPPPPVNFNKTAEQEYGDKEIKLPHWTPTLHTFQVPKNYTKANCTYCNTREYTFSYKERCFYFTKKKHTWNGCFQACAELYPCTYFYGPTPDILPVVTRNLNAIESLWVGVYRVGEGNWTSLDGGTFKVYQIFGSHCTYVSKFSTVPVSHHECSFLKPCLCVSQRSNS
Mcl1-Bid inh: disrupts binding of human Mcl-1 to Bid peptide | Q07820 | TR-FRET Mcl-1/Bid-Dy647 peptide binding, 1536-well | inhibition, % at 21.7 µM | actives 0.97% (n = 220,000);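 active means compounds that cut the binding signal by more than half at the single screening dose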;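 further: His-tagged Mcl-1 with europium anti-His antibody binding Bid BH3 peptide; 0% = Mcl-1 plus peptide wells and 100% = peptide-only wells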
MCL1-BIM inh: inhibitors of human MCL1 binding to BIM-BH3 peptide. Q07820. GST-MCL1 / FITC-Bim-BH3 fluorescence polarization. inhibition, % at 10.9 µM. actives 0.68% (n = 320,000). AID 2057;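 active means inhibition above the mean inhibition of all tested compounds plus 3 SD, set per campaign, cut at about 40% in these data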;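 further: 0% = DMSO wells and 100% = unlabeled Bim-BH3 peptide control; higher means more loss of mP so more displacement of Bim peptide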
Bim-Mcl-1: disrupts Bim peptide binding to human Mcl-1; Bead-based flow cytometry, Bim peptide-Mcl-1 binding; actives 0.1% (n = 190,000); Q07820; inhibition, % at 10 µM; in the data active means inhibition above about 40%;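 further: 0% = no compound tracer wells and 100% = peptide blocker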
RBBP9 inh: inhibitors of human serine hydrolase RBBP9; O75884; recombinant RBBP9, FP-Rh probe fluorescence polarization; inhibition, % at 7.94 µM; actives 0.2% (n = 220,000);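 active means inhibition above the campaign mean of all tested compounds plus 3 SD, cut at about 14% in these data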;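 further: plate controls were DMSO wells with RBBP9 for no effect and wells lacking RBBP9 protein for full effect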
Target sequence (O75884 whole entry, looked up): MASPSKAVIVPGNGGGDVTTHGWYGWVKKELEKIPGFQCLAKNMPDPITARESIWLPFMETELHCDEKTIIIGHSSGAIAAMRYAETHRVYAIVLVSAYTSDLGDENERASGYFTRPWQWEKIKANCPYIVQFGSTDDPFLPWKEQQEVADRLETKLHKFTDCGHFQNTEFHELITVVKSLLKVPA
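Controls: DMSO-treated enzyme wells and wells lacking RBBP9 | Material: RBBP9 protein | Technique: Fluorescence polarization | Replication: Single well per compound, no replicates | Buffer or medium: Tris-NaCl-Pluronic buffer, pH 8.0 | Timing: 30 min compound preincubation, 45 min probe labeling, 25 °C | Read-out basis: Percent inhibition from mP, scaled between DMSO and no-protein wells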
Numbers without * were called inactive; x = not tested or not shown. An excerpt weighted towards active compounds, which were near 2.2% of everything screened.

SMILES	Mcl1 Noxa PPI	EBV gp42 inh	Mcl1-Bid inh	MCL1-BIM inh	Bim-Mcl-1	RBBP9 inh
Cc1ccc(/C=C/C(=O)OCc2nc(N)nc(Nc3ccccc3C)n2)o1	8.9	85.5*	-21.8	8.6	-2.0	-9.9
O=C1/C(=C/c2cccc(F)c2)CSc2sccc21	8.9	-4.2	1.4	2.1	0.0	-8.6
Cc1ccc(NC(=O)CN2C(=O)/C(=C3\SC(=S)N(C4CCS(=O)(=O)C4)C3=O)c3ccccc32)cc1 (configuration not stated)	75.3*	105.0*	99.8*	x	0.0	-4.3
O=[N+]([O-])c1c(NCCO)cc(N2CCCCCC2)c2nonc12	x	x	x	1.3	x	x
CCOC(=O)c1c(C)c(C(=O)Nc2ccc(N(C)C)cc2)c(C)n1CC	56.1*	13.5	-11.8	-2.2	3.0	-8.1
O=C(CCCOc1ccccc1)N1CCN(c2ccccc2)CC1	-13.2	-21.6	59.3*	-4.3	2.0	-10.7
COc1ccc(N2CCC(CNC(=O)Nc3ccc(OC)cc3OC)C2)cc1 (configuration not stated)	90.4*	-15.0	-86.3	-1.6	-2.0	-5.8
CN(NC(=O)COc1ccccc1)c1ccccc1	-16.3	-23.9	94.1*	0.5	-8.0	-4.5
COc1ccc(-n2c(C)cc(/C=C3\SC(=S)N(Cc4ccco4)C3=O)c2C)cc1	17.6	80.0*	-43.6	-25.8	-2.0	-3.5
O=C(O)c1ccc2c(c1)C1C=CCC1C(c1cc3c(cc1Br)OCO3)N2 (configuration not stated)	15.9	8.3	-58.3	1.8	-1.0	-8.0
CC(=O)c1sc(-c2ccc(Cl)cc2)cc1N	3.1	2.8	56.0*	3.2	x	-6.5
CCN(CC)c1ccc(NC(=O)CCCOc2cccc(C)c2)cc1	77.0*	-27.6	-49.2	x	1.0	-5.5
COC(=O)[C@@H](Cc1ccccc1)NC(=O)[C@H]1CCC(=O)N1C(=O)OCc1ccccc1	x	x	x	1.5	x	x
CC1=CC(c2ccccc2)n2nc(NC(=O)CCC(=O)O)nc2N1 (configuration not stated)	4.5	-17.7	-7.8	0.2	x	-5.1
Cc1ccc(NC(=S)N2CCn3cccc3C2c2cccnc2)cc1 (configuration not stated)	3.1	-9.3	-38.6	13.1	-4.0	-0.1
COc1cc(CC2COC(c3ccc(O)c(OC)c3)C2COC(C)=O)ccc1O (configuration not stated)	70.2*	5.8	-72.0	23.7	x	x
CC(CC1C(C#N)=C(N)OC2=C1C(=O)CCC2)c1ccccc1 (configuration not stated)	12.4	-18.2	60.2*	-4.9	-1.0	-3.2
Cc1cc(/C(N)=N/OC(=O)c2ccccc2Cl)no1	3.8	-3.6	-14.1	-4.3	x	0.9
COc1ccc(/C=N/n2c(C)nc3ccccc3c2=O)cc1OC	x	x	x	5.7	x	x
Cc1cccc(C(=O)N[C@@H](C)C(=O)N2CCN(c3ncccn3)CC2)c1	x	x	x	-0.8	x	x
O=C(c1ccccc1)N1CCN(C2CC3CCC2C3)CC1 (configuration not stated)	-14.3	-12.2	57.4*	-1.1	-3.0	-7.0
Cc1ccc(CNC(=O)CN2CCC(C(N)=O)CC2)cc1	-7.8	-23.4	-18.4	0.4	-1.0	-2.3
CCC(=O)OCCNc1cc(Sc2nc3ccccc3[nH]2)c2nonc2c1[N+](=O)[O-]	56.7*	-16.2	-72.2	9.2	1.0	-5.4
COc1ccc(N2C(=O)[C@@H]3[C@H](C2=O)[C@H]2c4ccccc4C=CN2[C@@H]3C(C)=O)cc1	5.5	53.9*	-5.5	26.0	-1.0	-4.7
Nc1ccc(-c2nc3ccc([N+](=O)[O-])cc3[nH]2)cc1	51.2*	-4.0	-20.1	2.5	2.0	-4.0
CCOc1cccc(C(=O)Nc2ccc(N(CC)CC)cc2)c1	64.8*	-20.2	-29.8	6.4	0.0	-4.8
CCc1ccc(NC(=O)c2ccnc(C(C)(C)C)c2)cc1	-2.1	-18.9	101.3*	7.4	1.0	-10.0
CN(C)c1ccc(/C=C(\C#N)C(=O)Nc2nc3c(s2)CCN(Cc2ccccc2)C3)cc1	26.6	105.7*	-14.2	-170.8	0.0	-2.5
O=C(CN1CCN(c2ccc(O)cc2)CC1)Nc1cc(S(=O)(=O)N2CCCCC2)ccc1Cl	69.3*	-10.1	-60.2	22.4	1.0	-4.8
Clc1ccc(OCCN2CCCCC2)c(Cl)c1	34.6	0.2	75.5*	4.2	2.0	-8.6
